Key:
[1] = target: T1, Mitogen-activated protein kinase 14 (Homo sapiens, UniProt Q16539); assay: Inhibition of human recombinant p38alpha-mediated […] phosphorylation after 1 hr by HTRF assay
[2] = system: THP-1; assay: Inhibition of LPS-induced TNFalpha production in human THP1 cells after 3 hrs; format: functional, cell-based
Procedure, shortened: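 THP-1 cells at 1.5 x 10^6/mL in RPMI 1640, 10% heat-inactivated FBS, NEAA, 30 μM βME. 3-fold serial compound dilutions in DMSO, then LPS stimulation for 3 h at 37 C, 5% CO2. Secreted TNF-alpha read by electrochemiluminescent immunoassay; percent of DMSO control; IC50 is the mean of at least three independent curves.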

[3] = system: Blood; assay: Inhibition of IL-8 production in TNFalpha challenged human whole blood after 16 to 18 hrs; format: functional, tissue-based
Procedure, shortened: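 Heparinized blood from healthy nonmedicated donors, 50% final in RPMI 1640 with 10% human AB serum. Ten-point compound titration preincubated 1 h at 37 C, 5% CO2, then TNF-alpha 1 nM final added for 16-18 h. Plasma IL-8 measured by electrochemiluminescent antibody sandwich assay; IC50 is the mean of at least three independent dose-response curves.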

[4] = Clearance in Sprague-Dawley rat at 2 mg/kg, iv; format: ADME, organism-based; design: dose 2 mg/kg, route intravenous; conditions: in vivo
[5] = Volume of distribution at steady state in Sprague-Dawley rat at 2 mg/kg, iv; format: ADME, organism-based; design: dose 2 mg/kg, route intravenous; conditions: in vivo, read-out: Vdss
[6] = Half life in Sprague-Dawley rat at 2 mg/kg, iv; format: ADME, organism-based; design: dose 2 mg/kg, route intravenous; conditions: in vivo
[7] = Oral bioavailability in Sprague-Dawley rat at 2 mg/kg; format: ADME, organism-based; conditions: in vivo
[8] = AUC (0 to infinity) in Sprague-Dawley rat at 2 mg/kg, po; format: ADME, organism-based; design: time infinity, dose 2 mg/kg, route oral; conditions: plasma
[9] = target: Mast/stem cell growth factor receptor Kit (Homo sapiens, UniProt P10721); assay: Binding affinity to c-Kit by scintillation proximity assay
Chain of Mast/stem cell growth factor receptor Kit (P10721 whole entry): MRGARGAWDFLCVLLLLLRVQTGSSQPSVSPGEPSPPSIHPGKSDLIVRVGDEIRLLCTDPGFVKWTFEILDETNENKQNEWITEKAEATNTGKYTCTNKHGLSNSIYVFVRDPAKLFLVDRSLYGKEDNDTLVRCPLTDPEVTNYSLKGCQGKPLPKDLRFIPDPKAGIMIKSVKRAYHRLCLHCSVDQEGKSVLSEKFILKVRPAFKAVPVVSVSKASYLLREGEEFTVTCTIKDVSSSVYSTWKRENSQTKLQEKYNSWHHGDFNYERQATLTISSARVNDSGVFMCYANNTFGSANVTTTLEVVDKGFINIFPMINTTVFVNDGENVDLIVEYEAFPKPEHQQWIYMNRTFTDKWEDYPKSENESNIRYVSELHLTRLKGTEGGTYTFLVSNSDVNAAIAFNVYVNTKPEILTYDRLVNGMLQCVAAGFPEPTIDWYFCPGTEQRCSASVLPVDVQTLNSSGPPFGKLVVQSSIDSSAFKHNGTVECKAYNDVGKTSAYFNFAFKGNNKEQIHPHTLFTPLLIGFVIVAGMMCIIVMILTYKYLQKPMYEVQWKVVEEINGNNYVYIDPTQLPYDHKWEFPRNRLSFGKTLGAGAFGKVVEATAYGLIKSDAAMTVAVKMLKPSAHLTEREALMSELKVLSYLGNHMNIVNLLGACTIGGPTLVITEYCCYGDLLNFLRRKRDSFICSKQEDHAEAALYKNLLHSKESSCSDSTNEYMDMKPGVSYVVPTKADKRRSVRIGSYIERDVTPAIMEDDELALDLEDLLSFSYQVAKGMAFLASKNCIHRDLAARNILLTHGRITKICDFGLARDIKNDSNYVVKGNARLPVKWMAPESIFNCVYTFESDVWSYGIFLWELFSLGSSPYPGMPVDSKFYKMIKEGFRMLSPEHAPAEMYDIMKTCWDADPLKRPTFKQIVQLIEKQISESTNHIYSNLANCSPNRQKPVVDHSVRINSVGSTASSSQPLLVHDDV

[10] = target: T1, Mitogen-activated protein kinase 14; assay: Binding affinity to p38alpha by scintillation proximity assay
[11] = target: Vascular endothelial growth factor receptor 2 (Homo sapiens, UniProt P35968); assay: Binding affinity to Kdr by scintillation proximity assay
Chain of Vascular endothelial growth factor receptor 2 (P35968 whole entry): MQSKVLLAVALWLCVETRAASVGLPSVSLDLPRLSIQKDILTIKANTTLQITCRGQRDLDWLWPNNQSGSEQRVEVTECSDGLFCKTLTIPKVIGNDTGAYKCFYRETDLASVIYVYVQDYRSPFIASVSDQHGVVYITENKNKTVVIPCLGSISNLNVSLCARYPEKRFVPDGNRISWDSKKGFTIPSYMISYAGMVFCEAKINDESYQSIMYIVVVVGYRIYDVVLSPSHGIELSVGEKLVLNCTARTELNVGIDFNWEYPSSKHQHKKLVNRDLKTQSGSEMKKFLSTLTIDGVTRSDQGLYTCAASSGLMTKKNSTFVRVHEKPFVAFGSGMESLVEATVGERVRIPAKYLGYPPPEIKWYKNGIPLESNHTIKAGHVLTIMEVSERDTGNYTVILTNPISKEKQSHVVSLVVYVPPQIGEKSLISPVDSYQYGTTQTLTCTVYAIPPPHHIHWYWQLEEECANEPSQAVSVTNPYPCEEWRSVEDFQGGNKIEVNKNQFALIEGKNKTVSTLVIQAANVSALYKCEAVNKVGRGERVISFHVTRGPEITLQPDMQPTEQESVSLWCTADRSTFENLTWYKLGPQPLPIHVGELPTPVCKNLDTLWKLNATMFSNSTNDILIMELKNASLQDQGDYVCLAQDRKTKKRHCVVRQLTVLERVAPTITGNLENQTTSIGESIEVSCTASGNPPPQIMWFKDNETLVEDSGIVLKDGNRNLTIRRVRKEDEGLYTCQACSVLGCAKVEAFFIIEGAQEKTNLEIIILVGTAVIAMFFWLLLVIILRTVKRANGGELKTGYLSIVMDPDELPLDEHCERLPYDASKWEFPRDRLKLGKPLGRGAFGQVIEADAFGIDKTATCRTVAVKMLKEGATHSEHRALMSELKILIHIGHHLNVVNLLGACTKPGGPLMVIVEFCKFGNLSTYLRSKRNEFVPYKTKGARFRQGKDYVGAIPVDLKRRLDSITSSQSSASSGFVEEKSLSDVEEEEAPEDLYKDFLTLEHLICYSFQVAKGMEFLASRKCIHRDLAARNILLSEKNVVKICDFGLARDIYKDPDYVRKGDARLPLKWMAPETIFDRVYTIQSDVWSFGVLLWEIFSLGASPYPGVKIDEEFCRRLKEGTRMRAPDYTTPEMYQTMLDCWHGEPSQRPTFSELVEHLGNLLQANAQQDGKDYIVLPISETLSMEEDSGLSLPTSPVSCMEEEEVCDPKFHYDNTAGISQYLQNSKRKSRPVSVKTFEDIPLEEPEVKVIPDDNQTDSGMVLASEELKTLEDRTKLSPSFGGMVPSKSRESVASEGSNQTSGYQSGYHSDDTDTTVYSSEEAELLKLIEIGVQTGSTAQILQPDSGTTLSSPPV

[12] = target: Tyrosine-protein kinase Lck (Homo sapiens, UniProt P06239); assay: Binding affinity to Lck by scintillation proximity assay
Chain of Tyrosine-protein kinase Lck (P06239 whole entry): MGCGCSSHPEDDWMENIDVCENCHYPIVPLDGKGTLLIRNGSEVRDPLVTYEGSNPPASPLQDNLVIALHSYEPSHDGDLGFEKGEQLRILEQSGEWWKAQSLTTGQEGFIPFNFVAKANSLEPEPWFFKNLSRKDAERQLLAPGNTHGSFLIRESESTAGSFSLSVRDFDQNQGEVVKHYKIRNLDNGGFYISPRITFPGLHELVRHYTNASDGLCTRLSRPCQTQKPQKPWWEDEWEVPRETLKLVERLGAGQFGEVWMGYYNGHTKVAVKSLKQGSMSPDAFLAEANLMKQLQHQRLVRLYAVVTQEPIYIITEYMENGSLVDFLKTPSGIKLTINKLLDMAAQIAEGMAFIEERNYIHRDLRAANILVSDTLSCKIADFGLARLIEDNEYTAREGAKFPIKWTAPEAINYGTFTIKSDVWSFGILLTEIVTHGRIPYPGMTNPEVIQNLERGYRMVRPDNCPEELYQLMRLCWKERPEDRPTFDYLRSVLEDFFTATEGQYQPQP

[13] = Plasma protein binding in rat by ultrafiltration method; format: ADME, cell-free; conditions: read-out: PPB (converted)
[14] = in vitro; conditions: human, Caco-2
[15] = Plasma protein binding in human by ultrafiltration method; format: ADME, cell-free; conditions: read-out: PPB (converted)
[16] = in vitro; conditions: human, Caco-2; remark: listed apart in the source
[17] = target: Cytochrome P450 3A4 (Homo sapiens, UniProt P08684); assay: Inhibition of CYP3A4; format: ADME
Chain of Cytochrome P450 3A4 (P08684 whole entry): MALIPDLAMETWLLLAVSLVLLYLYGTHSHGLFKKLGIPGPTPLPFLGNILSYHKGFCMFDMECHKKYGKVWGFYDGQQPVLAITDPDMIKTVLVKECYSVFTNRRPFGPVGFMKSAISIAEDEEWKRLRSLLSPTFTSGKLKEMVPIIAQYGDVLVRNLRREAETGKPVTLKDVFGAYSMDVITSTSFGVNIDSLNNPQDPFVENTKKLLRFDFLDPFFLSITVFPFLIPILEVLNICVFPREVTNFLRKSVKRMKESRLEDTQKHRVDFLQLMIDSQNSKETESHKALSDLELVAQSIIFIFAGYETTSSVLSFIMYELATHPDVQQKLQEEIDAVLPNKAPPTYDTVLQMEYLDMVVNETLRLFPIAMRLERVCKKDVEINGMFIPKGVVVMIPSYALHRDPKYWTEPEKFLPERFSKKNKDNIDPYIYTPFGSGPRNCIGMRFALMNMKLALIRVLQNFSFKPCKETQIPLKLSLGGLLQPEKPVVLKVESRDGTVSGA

[18] = target: T2, Nuclear receptor subfamily 1 group I member 2 (Homo sapiens, UniProt O75469); assay: Transactivation of human PXR expressed in HepG2 cells after 24 hrs by luciferase reporter gene assay; format: cell-based; conditions: hepg2, 24 h
T2 sequence (O75469 whole entry): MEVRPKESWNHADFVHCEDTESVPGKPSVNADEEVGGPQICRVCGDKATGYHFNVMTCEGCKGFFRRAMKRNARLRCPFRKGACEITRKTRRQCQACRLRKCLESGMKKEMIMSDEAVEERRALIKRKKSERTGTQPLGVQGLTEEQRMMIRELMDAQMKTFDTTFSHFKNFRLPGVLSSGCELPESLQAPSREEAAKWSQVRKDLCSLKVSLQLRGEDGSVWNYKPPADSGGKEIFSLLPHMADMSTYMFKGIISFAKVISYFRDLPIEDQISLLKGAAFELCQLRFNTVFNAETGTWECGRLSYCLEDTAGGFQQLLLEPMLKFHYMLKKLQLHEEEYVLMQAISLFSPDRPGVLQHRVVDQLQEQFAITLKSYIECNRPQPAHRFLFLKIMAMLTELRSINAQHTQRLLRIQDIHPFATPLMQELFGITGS
Procedure, shortened: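 HepG2 cells transfected with a CYP3A4-promoter luciferase reporter and human PXR cDNA. Compound added from DMSO stocks to final 2 and 10 μM in buffer and incubated 24 h. Luciferase activity read by chemiluminescence and reported as percent of the rifampin (10 μM) positive control.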

[19] = Homo sapiens, THP-1, 3 h, read-out: IC50
[20] = Homo sapiens, Blood, read-out: IC50

T1 sequence (Q16539 whole entry): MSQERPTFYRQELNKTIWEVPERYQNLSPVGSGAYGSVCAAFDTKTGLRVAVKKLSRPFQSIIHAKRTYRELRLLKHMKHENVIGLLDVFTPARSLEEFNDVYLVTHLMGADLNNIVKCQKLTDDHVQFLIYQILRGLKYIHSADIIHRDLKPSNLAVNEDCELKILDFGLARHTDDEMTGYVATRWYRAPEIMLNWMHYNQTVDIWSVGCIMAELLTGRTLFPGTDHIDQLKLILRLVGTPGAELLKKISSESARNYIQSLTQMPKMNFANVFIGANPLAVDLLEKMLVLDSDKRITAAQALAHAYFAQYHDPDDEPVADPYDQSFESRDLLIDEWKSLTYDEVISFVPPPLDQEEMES

SMILES	Ki [1] [nM]	IC50 [2, 19] [nM]	IC50 [3, 20] [nM]	clearance [4] [mL/min/kg]	Vd [5] [L/kg]	half-life [6] [h]	bioavailability [7] [%]	AUC(0-inf) [8] [ng·h/mL]	further results
Cc1ccc(C(=O)NC2CC2)cc1-c1cc2cnn(-c3ccccc3Cl)c2n(C)c1=O	0.9	1.1	8.7	–	–	–	–	–	–
Cc1ccc(C(=O)NC2CC2)cc1-c1cc2cnn(-c3cc(F)ccc3F)c2n(C)c1=O	1.9	1.6	3.7	4.12	0.955	2.2	10	782	–
Cc1ccc(C(=O)NC2CC2)cc1-c1cc2cnn(-c3ccccc3F)c2n(C)c1=O	–	–	–	–	–	–	–	–	Kd [9]: 1700 nM; Kd [10]: 0.18 nM; Kd [11]: 40000 nM; Kd [12]: 40000 nM
Cc1ccc(C(=O)NC2CC2)cc1-c1cc2c(C)nn(-c3c(F)cccc3F)c2n(C)c1=O	8	2.7	40	–	–	–	–	–	–
Cc1ccc(C(=O)NC2CC2)cc1-c1ccc2c(-c3ccccc3F)nncc2c1	–	–	–	–	–	–	–	–	Kd [9]: 2.4 nM; Kd [10]: 0.05 nM; Kd [11]: 320 nM; Kd [12]: 530 nM
Cc1ccc(C(=O)NC2CC2)cc1-c1cc2cnn(-c3ccc(F)cc3F)c2n(C)c1=O	–	1.5	3.9	2.88	1.69	7.7	73	5120	Kd [9]: 13000 nM; fraction unbound [13]: 0.075; Papp B→A [14]: 29 ×10⁻⁶ cm/s; Kd [11]: 40000 nM; Kd [12]: 40000 nM; fraction unbound [15]: 0.07; Papp A→B [16]: 20 ×10⁻⁶ cm/s
Cc1ccc(C(=O)NC2CC2)cc1-c1cc2cnn(-c3ncccc3C(F)(F)F)c2n(C)c1=O	2.3	14.4	24	–	–	–	–	–	–
Cn1c(=O)c(-c2cc(C(=O)NC3CC3)ccc2Cl)cc2cnn(-c3c(F)cccc3F)c21	–	0.9	–	2.75	1.47	6.3	73	8860	fraction unbound [13]: 0.032; fraction unbound [15]: 0.038
Cc1ccc(C(=O)NC2CC2)cc1-c1cc2cnn(-c3ccccc3C)c2n(C)c1=O	1.9	4	12.1	–	–	–	–	–	–
Cc1ccc(C(=O)O)cc1-c1cc2cnn(-c3c(F)cccc3F)c2n(C)c1=O	458	631	> 2500	–	–	–	–	–	–
Cc1ccc(C(=O)Nc2ccon2)cc1-c1cc2cnn(-c3c(F)cccc3F)c2n(C)c1=O	1	0.3	1.5	–	–	–	–	–	–
Cc1ccc(C(N)=O)cc1-c1cc2cnn(-c3c(F)cccc3F)c2n(C)c1=O	1.5	3.9	6.4	5.2	1.1	2.4	37	2390	–
Cc1ccc(C(=O)NC2(C)CC2)cc1-c1cc2cnn(-c3c(F)cccc3F)c2n(C)c1=O	1.7	2.7	11	–	–	–	–	–	–
CNc1noc2c(-c3cc4cnn(-c5c(F)cccc5F)c4n(C)c3=O)c(C)ccc12	2	–	–	17.6	1.89	3.5	27	515	IC50 ([2]; thp-1): 1.2 nM; IC50 [3]: 5.4 nM
Cc1c(F)cc(C(=O)NC2CC2)cc1-c1cc2cnn(-c3c(F)cccc3F)c2n(C)c1=O	0.8	0.4	1.7	–	–	–	–	–	–
CCn1c(=O)c(-c2cc(C(=O)NC3CC3)ccc2C)cc2cnn(-c3ccc(F)cc3F)c21	0.6	0.5	2.4	–	–	–	–	–	IC50 [17]: 1600 nM; Activity [18]: Not Active
